Calls of active or inactive are those of the source. The rule behind the calls is not given here.
Columns and labels:
[1] = target: T1, DNA topoisomerase 1 (Homo sapiens) (UniProt P11387); experiment: Inhibition of recombinant Top1 (unknown origin) using 3'-[32P]-end-labeled 117 bp oligonucleotide as substrate after 20 mins by SDS-PAGE analysis
T1 sequence (whole entry): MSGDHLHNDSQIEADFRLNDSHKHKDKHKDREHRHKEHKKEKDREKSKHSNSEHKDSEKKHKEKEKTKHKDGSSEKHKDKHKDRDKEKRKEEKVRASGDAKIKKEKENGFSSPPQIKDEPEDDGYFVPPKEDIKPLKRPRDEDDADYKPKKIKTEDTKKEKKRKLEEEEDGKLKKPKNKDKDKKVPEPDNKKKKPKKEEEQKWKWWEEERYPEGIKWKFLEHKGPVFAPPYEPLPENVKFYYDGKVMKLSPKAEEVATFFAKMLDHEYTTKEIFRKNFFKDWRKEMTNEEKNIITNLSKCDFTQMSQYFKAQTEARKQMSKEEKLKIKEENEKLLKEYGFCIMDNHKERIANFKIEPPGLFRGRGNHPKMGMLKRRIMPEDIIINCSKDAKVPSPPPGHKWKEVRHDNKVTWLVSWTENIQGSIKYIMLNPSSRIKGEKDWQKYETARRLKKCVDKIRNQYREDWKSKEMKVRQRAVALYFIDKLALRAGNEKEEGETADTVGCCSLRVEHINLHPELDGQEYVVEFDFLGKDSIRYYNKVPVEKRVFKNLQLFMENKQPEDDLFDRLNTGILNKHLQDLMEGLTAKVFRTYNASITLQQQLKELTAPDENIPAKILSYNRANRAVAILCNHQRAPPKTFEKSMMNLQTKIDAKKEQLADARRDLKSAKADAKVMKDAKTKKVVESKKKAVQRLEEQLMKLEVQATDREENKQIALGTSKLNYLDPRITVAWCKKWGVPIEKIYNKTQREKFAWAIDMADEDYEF
In short: (§1)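 3′-[32P]-end-labeled 117-bp DNA at 2 nM incubated with recombinant Top1 at 25 °C for 20 min across a range of compound concentrations. Stopped with SDS (0.5% final) plus formamide loading dye, then 20% denaturing PAGE. Dried gels were phosphorimaged.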

[2] = target: Tyrosyl-DNA phosphodiesterase 1 (Homo sapiens, UniProt Q9NUW8); experiment: Inhibition of recombinant Tdp1 (unknown origin) using 5'-[32P]-labeled single-stranded DNA oligonucleotide containing 3'-phosphotyrosine as substrate after 15 mins by PAGE analysis
SF-539 = experiment: Growth inhibition of human SF539 cells; format: functional
In short: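 Human cancer cell line panel, compounds tested at concentrations up to 10 μM. GI50 per cell line is the mean of two determinations where a standard error is given, otherwise from one determination.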

MDA-MB-435 = experiment: Growth inhibition of human MDA-MB-435 cells; format: functional
SN12C = experiment: Growth inhibition of human SN12C cells; format: functional
DU-145 = experiment: Growth inhibition of human DU145 cells; format: functional
OVCAR-3 = experiment: Growth inhibition of human OVCAR3 cells; format: functional
UACC-62 = experiment: Growth inhibition of human UACC62 cells; format: functional
HCT-116 = experiment: Growth inhibition of human HCT116 cells; format: functional
HOP-62 = experiment: Growth inhibition of human HOP62 cells; format: functional
[3] = target: T1, DNA topoisomerase 1 (Homo sapiens); experiment: Inhibition of recombinant Top1 (unknown origin) using 3'-[32P]-end-labeled 117 bp oligonucleotide as substrate after 20 mins by SDS-PAGE analysis relative to 1 uM MJ-3-65
[4] = target: T1, DNA topoisomerase 1 (Homo sapiens); experiment: Inhibition of recombinant Top1 (unknown origin) using 3'-[32P]-end-labeled 117 bp oligonucleotide as substrate assessed as suppression of DNA cleavage at 100 uM by SDS-PAGE analysis; in short: as §1

Chain of Tyrosyl-DNA phosphodiesterase 1 (Q9NUW8 whole entry): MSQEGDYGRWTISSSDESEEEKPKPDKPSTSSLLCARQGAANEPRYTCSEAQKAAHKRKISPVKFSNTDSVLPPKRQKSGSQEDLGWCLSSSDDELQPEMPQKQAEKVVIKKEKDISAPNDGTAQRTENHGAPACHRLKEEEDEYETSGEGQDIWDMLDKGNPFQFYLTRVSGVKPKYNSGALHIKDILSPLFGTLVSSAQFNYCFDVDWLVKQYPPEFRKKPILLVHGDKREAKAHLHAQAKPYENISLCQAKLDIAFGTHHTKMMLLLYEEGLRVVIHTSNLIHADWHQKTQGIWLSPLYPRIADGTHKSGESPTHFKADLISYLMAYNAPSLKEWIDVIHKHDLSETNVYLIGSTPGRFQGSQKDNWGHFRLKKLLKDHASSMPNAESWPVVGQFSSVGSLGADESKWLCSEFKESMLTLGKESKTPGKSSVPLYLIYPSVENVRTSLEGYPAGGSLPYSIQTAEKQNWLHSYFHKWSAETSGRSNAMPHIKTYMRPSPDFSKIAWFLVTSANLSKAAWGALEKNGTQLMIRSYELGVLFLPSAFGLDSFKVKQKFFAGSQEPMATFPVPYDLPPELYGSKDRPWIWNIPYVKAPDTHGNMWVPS

In the case of `COC(=O)CCCC(=O)Nc1ccc2c3c(n(CCCNC(=O)OC(C)(C)C)c(=O)c2c1)-c1ccccc1C3=O`, the inhibition [1] is reported as “inactive” and the IC50 [2] is reported as > 111 µM.
In the case of `CC(C)(C)OC(=O)NCCCn1c2c(c3ccc(NC(=O)CCCC(=O)O)cc3c1=O)C(=O)c1ccccc1-2`, the inhibition [1] is reported as “inactive” and the IC50 [2] is reported as > 111 µM.
`COc1ccc2c(c1)C(=O)c1c-2n(CCCN)c(=O)c2cc(I)ccc12` was tested, and the GI50 (SF-539) was 390 nM, the GI50 (MDA-MB-435) was 960 nM and the GI50 (SN12C) was 50 nM. It also gave a GI50 (DU-145) of 50 nM, a GI50 (OVCAR-3) of 1320 nM and a GI50 (UACC-62) of 140 nM. It also gave a GI50 (HCT-116) of 70 nM and a GI50 (HOP-62) of 140 nM.
With `COC(=O)CCCC(=O)Nc1ccc2c3c(n(CCCN)c(=O)c2c1)-c1ccccc1C3=O` the inhibition [1] was “inactive”, the GI50 (SF-539) was 1470 nM and the GI50 (MDA-MB-435) was 2050 nM. For the same compound, the GI50 (SN12C) was 1020 nM, the GI50 (DU-145) was 540 nM and the GI50 (OVCAR-3) was 1470 nM. For the same compound, the GI50 (UACC-62) was 1220 nM, the GI50 (HCT-116) was 380 nM and the GI50 (HOP-62) was 790 nM.
With `CC(C)(C)OC(=O)NCCCn1c2c(c3ccc(NCC(=O)O)cc3c1=O)C(=O)c1ccccc1-2` the inhibition [1] was “inactive” and the IC50 [2] was > 111 µM.
`NCCCn1c2c(c3ccc(N)cc3c1=O)C(=O)c1ccccc1-2` was tested, and the GI50 (SF-539) was 340 nM, the GI50 (MDA-MB-435) was 230 nM and the GI50 (SN12C) was 230 nM. For the same compound, the GI50 (DU-145) was 120 nM, the GI50 (OVCAR-3) was 130 nM and the GI50 (UACC-62) was 300 nM. It also gave a GI50 (HCT-116) of 180 nM and a GI50 (HOP-62) of 270 nM.
`CCOC(=O)CNc1ccc2c3c(n(C)c(=O)c2c1)-c1ccccc1C3=O` was tested, and the inhibition [1] was “inactive” and the IC50 [2] was > 111 µM.
With `COC(=O)CC(=O)Nc1ccc2c3c(n(C)c(=O)c2c1)-c1ccccc1C3=O` the inhibition [1] was “inactive” and the IC50 [2] was > 111 µM.
With `CC(=O)Nc1ccc2c3c(n(CCCN=[N+]=[N-])c(=O)c2c1)-c1ccccc1C3=O` the inhibition [3] was “Active”.
With `CC(=O)Nc1ccc2c3c(n(CCCN)c(=O)c2c1)-c1ccccc1C3O` (stereo unspecified) the inhibition [1] was “inactive”.
`NCCCn1c2c(c3ccc(NC(=O)CCCCC(=O)O)cc3c1=O)C(=O)c1ccccc1-2` was tested, and the inhibition [1] was “inactive” and the IC50 [2] was > 111 µM.
For `COC(=O)C(=O)Nc1ccc2c3c(n(C)c(=O)c2c1)-c1ccccc1C3=O`, the inhibition [1] was “inactive” and the IC50 [2] was > 111 µM.
With `COc1ccc2c(c1)-c1c(c3ccc([N+](=O)[O-])cc3c(=O)n1CCCn1ccnc1)C2=O` the GI50 (SF-539) was < 10 nM, the GI50 (MDA-MB-435) was 30 nM and the GI50 (SN12C) was < 10 nM. For the same compound, the GI50 (DU-145) was < 10 nM, the GI50 (OVCAR-3) was 30 nM and the GI50 (UACC-62) was < 10 nM. The GI50 (HCT-116) was < 10 nM, the GI50 (HOP-62) was < 10 nM and the inhibition [4] was “inactive”. The inhibition [3] was “Active”.
For `COc1ccc2c(c1)C(=O)c1c-2n(CCCN)c(=O)c2cc(N)ccc12`, the GI50 (SF-539) was 30 nM, the GI50 (MDA-MB-435) was 120 nM and the GI50 (SN12C) was < 10 nM. For the same compound, the GI50 (DU-145) was < 10 nM, the GI50 (OVCAR-3) was 20 nM and the GI50 (UACC-62) was 100 nM. For the same compound, the GI50 (HCT-116) was < 10 nM and the GI50 (HOP-62) was < 10 nM.
For `COc1ccc2c(c1)-c1c(c3ccc([N+](=O)[O-])cc3c(=O)n1CCCBr)C2=O`, the inhibition [3] was “Active” and the IC50 [2] was > 111 µM.
For `N#Cc1ccc2c3c(n(CCCn4ccnc4)c(=O)c2c1)-c1ccccc1C3=O`, the inhibition [3] was “Active” and the IC50 [2] was > 111 µM.
For `CC(=O)Nc1ccc2c3c(n(CCCO)c(=O)c2c1)-c1ccccc1C3=O`, the inhibition [1] was “inactive”.
With `COC(=O)C(=O)Nc1ccc2c3c(n(CCCN)c(=O)c2c1)-c1ccccc1C3=O` the inhibition [1] was “inactive”, the GI50 (SF-539) was 6900 nM and the GI50 (MDA-MB-435) was 3360 nM. For the same compound, the GI50 (SN12C) was 2530 nM, the GI50 (DU-145) was 1110 nM and the GI50 (OVCAR-3) was 4010 nM. For the same compound, the GI50 (UACC-62) was 1220 nM, the GI50 (HCT-116) was 570 nM and the GI50 (HOP-62) was 650 nM. For the same compound, the IC50 [2] was 45 µM.
For `COc1ccc2c(c1)C(=O)c1c-2n(CCCN(C)C)c(=O)c2cc(I)ccc12`, the inhibition [4] was “Active” and the inhibition [3] was “Active”.
In the case of `NCCCn1c2c(c3ccc(NC(=O)CCC(=O)O)cc3c1=O)C(=O)c1ccccc1-2`, the inhibition [1] is reported as “inactive” and the IC50 [2] is reported as > 111 µM.
`COC(=O)CCC(=O)Nc1ccc2c3c(n(C)c(=O)c2c1)-c1ccccc1C3=O` was tested, and the IC50 [2] was > 111 µM.
For `CN(C)CCCn1c2c(c3ccc(C#N)cc3c1=O)C(=O)c1cc3c(cc1-2)OCO3`, the inhibition [4] was “Active” and the IC50 [2] was > 111 µM.

— ChEMBL document CHEMBL2311405, “Synthesis and biological evaluation of indenoisoquinolines that inhibit both tyrosyl-DNA phosphodiesterase I (Tdp1) and topoisomerase I (Top1)” (J Med Chem, 2013)
